We go through 13 compounds from ChEMBL document CHEMBL4251619, “A new family of densely functionalized fused-benzoquinones as potent human protein kinase CK2 inhibitors” (Eur J Med Chem, 2018).

One test has as its target Casein kinase 2 (Homo sapiens, UniProt P67870+P68400+P19784+Q8NEV1). Kind of test: Inhibition of CK2 (unknown origin). The class given is protein assay.
The target of test [1] is T1, Casein kinase II alpha/beta (Homo sapiens, UniProt P68400). Kind of test: Inhibition of human CK2-alpha/beta expressed in Escherichia coli BL21(DE3) using RRRDDDSDDD peptide as substrate after 15 mins by capillary electrophoresis method.
Test [2] has as its system MCF7. As to the kind of experiment: Cytotoxicity against human MCF7 cells assessed as inhibition of cell viability at 10 uM after 48 hrs by MTT assay. The class given is functional, cell-based. The gist of the method: (§1)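 MCF-7 cells grown in RPMI 1640 with GlutaMax and 10% FCS. Seeded at 1 x 10^5 cells/well and left overnight, then given fresh medium with inhibitor at 10 or 100 µM; 1% DMSO as control. After 48 h at 37 °C, 5% CO₂, MTT was added (0.5 mg/mL final) for 2 h. Formazan dissolved in DMSO and read at 570 nm against 630 nm reference. Triplicates, three independent experiments, mean ± SD.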
In general terms: Tetrazolium dyes change colour on reduction, which living cells bring about.

Test [3] concerns the target T1, Casein kinase II alpha/beta. As to the kind of experiment: ATP-competitive inhibition of human CK2-alpha/beta expressed in Escherichia coli BL21(DE3) using RRRDDDSDDD peptide as substrate after 15 mins in presence of varying levels of ATP by capillary electrophoresis method.
Test [4] has as its system MCF7. As to the kind of experiment: Cytotoxicity against human MCF7 cells assessed as inhibition of cell viability at 100 uM after 48 hrs by MTT assay relative to control. In kind it is functional. The settings on record: MCF7, 48 h. Summed up:
as §1

A word on the IC50: it is the concentration that inhibits the measured activity by half. The low end stands for greater potency, the high end for weaker potency. What is called inhibition is the relative decrease from the control value, in per cent. The Ki is the dissociation constant of the complex between target and ligand, obtained from inhibition or displacement.

Active and inactive are the calls of the source. The calls are words filed in the database; no cut-off is given here.

Consider `CCCCCCCCCCCC1=C(O)C(=O)C2=C(OC(N)=C(C#N)C2c2ccc(Cl)cc2)C1=O` (stereo unspecified), for which the results for the IC50 (against Casein kinase 2; in test [1]) were less than 1000 nM and 900 nM, respectively. In the test on MCF7 [2], the inhibition entry was “inactive”.

Turning to `CCCCCCCCCCCC1=C(O)C(=O)C2=C(OC(N)=C(C#N)C2c2cccnc2)C1=O` (stereo unspecified), the IC50 in test [1] was determined as 1380 nM.

Compound `CCCCCCCCCCCC1=C(O)C(=O)C2=C(OC(N)=C(C#N)C2c2ccccc2)C1=O` (stereo unspecified) gave an IC50 in test [1] of 570 nM. In addition, the Ki in test [3] is 390 nM. The inhibition entry in the test on MCF7 [2] was “inactive”. Besides, in the test with MCF7 [4], the inhibition at 100 µM was 50%.

With `CCCCCCCCCCCC1=C(O)C(=O)C2=C(OC(N)=C(C#N)C2c2ccc([N+](=O)[O-])cc2)C1=O` (stereo unspecified), the IC50 in test [1] is 220 nM. In addition, in the test with MCF7 [2], the inhibition result is “inactive”. In the test on MCF7 [4], the inhibition at 100 µM was 90%.

Compound `CCCCCCCCCCCC1=C(O)C(=O)C2=C(OC(N)=C(C#N)C2c2ccncc2)C1=O` (stereo unspecified) gave an IC50 in test [1] of 1440 nM. That is a single-digit micromolar value.

`CCCCCCCCCCCC1=C(O)C(=O)C2=C(OC(N)=C(C#N)C2CCCCCC)C1=O` (stereo unspecified) yielded an IC50 in test [1] of 3710 nM.

Take `CCCCCCCCC1=C(O)C(=O)C2=C(OC(N)=C(C#N)C2c2ccc([N+](=O)[O-])cc2)C1=O` (stereo unspecified): the IC50 in test [1] worked out at 1990 nM. Compared with the last compound, the IC50 is about 1.9-fold lower.

Regarding `CCCCCCCCCCCC1=C(O)C(=O)C2=C(OC(N)=C(C#N)C2c2ccc(OC)cc2)C1=O` (stereo unspecified), in test [1], the IC50 was 840 nM. For the same compound, the inhibition entry with MCF7 [2] is “inactive”. The inhibition at 100 µM with MCF7 [4] came out at 55%.

As for `CCCCCCCCCCCC1=C(O)C(=O)C2=C(OC(N)=C(C#N)C2c2ccc3c(c2)OCO3)C1=O` (stereo unspecified), in test [1], the IC50 stood at 1940 nM.

Compound `CCCCCCCCCCCC1=C(O)C(=O)C2=C(OC(N)=C(C#N)C2c2ccco2)C1=O` (stereo unspecified) came in with an IC50 in test [1] of 720 nM.

With `CCCCCCCCCCCC1=C(O)C(=O)C2=C(OC(N)=C(C#N)C2c2cccc(F)c2)C1=O` (stereo unspecified), in test [1], the IC50 was determined as 996 nM. For the same compound, the inhibition entry in the test with MCF7 [2] was “inactive”. Besides, in the test on MCF7 [4], the inhibition at 100 µM is 60%.

`CCCCCCCCCCCC1=C(O)C(=O)C2=C(OC(N)=C(C#N)C2c2ccc(C(=O)O)cc2)C1=O` (stereo unspecified) returned an IC50 in test [1] of 1360 nM.

In the case of `CCCCCCCCCCCC1=C(O)C(=O)C2=C(OC(N)=C(C#N)C2c2cccc([N+](=O)[O-])c2)C1=O` (stereo unspecified), the IC50 in test [1] is 890 nM. The inhibition result in the test on MCF7 [2] is “inactive”. The inhibition at 100 µM with MCF7 [4] was 65%.
